The subject of assay [1] is Streptococcus pneumoniae. The assay can be described thus: Antibacterial activity against erythromycin-resistant Streptococcus pneumoniae 205. Format: functional. The method, boiled down:
(§1)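 MIC by broth microdilution following CLSI (formerly NCCLS) guidelines for S. pneumoniae.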

In assay [2] the test system is Streptococcus pneumoniae. Put plainly: Antibacterial activity against erythromycin-susceptible Streptococcus pneumoniae ATCC 49619. In kind it is functional. Put shortly:
as §1

In brackets after ≈: the same amount, converted by molar mass. A value given as a limit tells only on which side of the number the result lay.

The record followed here is ChEMBL document CHEMBL1671842, “Synthesis and antibacterial activity of a novel class of 15-membered macrolide antibiotics, "11a-azalides"” (2011).

For orientation: MIC means the smallest concentration in the dilution series that meets the test's criterion for growth inhibition. A high value points to a need for much substance.

On to `CO[C@]1(C)C[C@H](O[C@H]2[C@H](C)[C@@H](O[C@@H]3O[C@H](C)C[C@H](N(C)C)[C@H]3O)[C@@](C)(O)C[C@@H](C)[C@H](O)[C@H](C)CN(C)CCOC(=O)[C@@H]2C)O[C@@H](C)[C@@H]1O`, for which the MIC in assay [1] was greater than 128 µg/mL; in assay [2] it was 4 µg/mL (≈ 5.79 µM).

Take `CO[C@]1(C)C[C@H](O[C@H]2[C@H](C)[C@@H](O[C@@H]3O[C@H](C)C[C@H](N(C)C)[C@H]3O)[C@@](C)(O)C[C@@H](C)[C@H](O)[C@H](C)CN(C)[C@@H](COCc3ccccc3)COC(=O)[C@@H]2C)O[C@@H](C)[C@@H]1O`: the MIC in assay [1] was determined as 128 µg/mL (≈ 158 µM); in assay [2], 2 µg/mL (≈ 2.47 µM).

As for `CO[C@]1(C)C[C@H](O[C@H]2[C@H](C)[C@@H](O[C@@H]3O[C@H](C)C[C@H](N(C)C)[C@H]3O)[C@@](C)(O)C[C@@H](C)[C@H](O)[C@H](C)CN(C)C[C@@H](COCc3ccccc3)OC(=O)[C@@H]2C)O[C@@H](C)[C@@H]1O`, the MIC in assay [1] was found to be 64 µg/mL (≈ 78.9 µM); in assay [2], 1 µg/mL (≈ 1.23 µM).

As for `CO[C@]1(C)C[C@H](O[C@H]2[C@H](C)[C@@H](O[C@@H]3O[C@H](C)C[C@H](N(C)C)[C@H]3O)[C@@](C)(O)C[C@@H](C)[C@H](O)[C@H](C)CN(C)C[C@H](COCc3ccccc3)OC(=O)[C@@H]2C)O[C@@H](C)[C@@H]1O`, the MIC is 32 µg/mL (≈ 39.5 µM) in assay [1] and 0.12 µg/mL (≈ 0.148 µM) in assay [2].

In the case of `CC[C@H]1OC(=O)[C@H](C)[C@@H](O[C@H]2C[C@@](C)(OC)[C@@H](O)[C@H](C)O2)[C@H](C)[C@@H](O[C@@H]2O[C@H](C)C[C@H](N(C)C)[C@H]2O)[C@](C)(OC)C[C@@H](C)C(=O)[C@H](C)[C@@H](O)[C@]1(C)O` [CLARITHROMYCIN], the MIC in assay [1] is greater than 128 µg/mL; in assay [2] it was 0.03 µg/mL (≈ 0.0401 µM).
